Several values for one entry are separate records, joined by “and”; a condition that tells them apart may be missing. Identical values can stand only once. Entries after “also recorded” stand apart in the source; their conditions may differ. Counter-ions that a name gives are not always drawn. Like-named read-outs stand apart in the source and are kept apart here. Blank lines part the entries; values can stand above or below the compound they belong to.
Legend:
[1] = system: C. parvum; assay: In vitro Cryptosporidium parvum-infected HCT-8 cell assay; type: cell-based; conditions: for potency in the Cp HCT-8 assay, in words: C. parvum in HCT-8 cells; for EC50: Cryptosporidium parvum, HCT-8, read-out: EC50 in the Cp HCT-8 assay; for LipE (pEC50 minus logP): Cp pEC50 and calculated logP
[2] = system: C. parvum; conditions: dairy calf; cited from earlier work
[3] = system: C. hominis; conditions: gnotobiotic piglet; cited from earlier work
[4] = system: C. parvum; conditions: acute and chronic mouse models; cited from earlier work
[5] = system: Cryptosporidium; conditions: cited from earlier work
[6] = biological target: hERG channel (Homo sapiens, UniProt Q12809); assay: hERG-CHO automated patch clamp electrophysiology assay; type: cell-based; conditions: 10 μM
Chain of hERG channel (Q12809 whole entry): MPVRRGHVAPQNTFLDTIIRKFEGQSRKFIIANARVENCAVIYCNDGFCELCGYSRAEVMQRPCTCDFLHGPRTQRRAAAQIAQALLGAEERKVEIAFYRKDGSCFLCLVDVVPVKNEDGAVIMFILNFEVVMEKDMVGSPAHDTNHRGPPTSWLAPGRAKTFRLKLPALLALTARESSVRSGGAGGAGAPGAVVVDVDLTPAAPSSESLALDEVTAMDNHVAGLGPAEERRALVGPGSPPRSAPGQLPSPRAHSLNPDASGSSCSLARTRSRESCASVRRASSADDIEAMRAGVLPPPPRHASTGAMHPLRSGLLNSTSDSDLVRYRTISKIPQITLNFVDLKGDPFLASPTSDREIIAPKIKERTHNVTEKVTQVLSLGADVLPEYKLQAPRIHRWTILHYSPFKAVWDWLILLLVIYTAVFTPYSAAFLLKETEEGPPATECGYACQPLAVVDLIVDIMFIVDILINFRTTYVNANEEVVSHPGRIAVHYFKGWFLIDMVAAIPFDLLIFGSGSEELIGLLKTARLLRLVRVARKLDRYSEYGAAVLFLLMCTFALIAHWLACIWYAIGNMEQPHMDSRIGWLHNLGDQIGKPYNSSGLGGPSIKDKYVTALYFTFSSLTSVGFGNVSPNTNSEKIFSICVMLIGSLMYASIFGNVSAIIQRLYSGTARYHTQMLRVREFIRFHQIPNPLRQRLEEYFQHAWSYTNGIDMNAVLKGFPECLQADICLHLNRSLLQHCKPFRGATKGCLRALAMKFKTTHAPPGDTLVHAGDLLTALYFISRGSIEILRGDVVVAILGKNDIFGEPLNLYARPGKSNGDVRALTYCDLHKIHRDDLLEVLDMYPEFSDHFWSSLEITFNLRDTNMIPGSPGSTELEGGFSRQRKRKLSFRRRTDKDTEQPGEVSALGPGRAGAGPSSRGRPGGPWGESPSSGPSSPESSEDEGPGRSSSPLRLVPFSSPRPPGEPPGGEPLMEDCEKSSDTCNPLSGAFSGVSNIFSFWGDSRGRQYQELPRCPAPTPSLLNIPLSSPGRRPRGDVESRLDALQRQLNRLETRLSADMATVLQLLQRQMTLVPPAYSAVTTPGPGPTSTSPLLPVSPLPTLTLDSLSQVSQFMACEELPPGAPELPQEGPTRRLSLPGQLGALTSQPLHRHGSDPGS

[7] = biological target: human potassium channel hERG (Homo sapiens, UniProt Q12809); assay: [3H]-dofetilide competitive binding assay; conditions: 10 μM
Chain of human potassium channel hERG (Q12809 whole entry): as above
Procedure, shortened: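 Radioligand competition on the human hERG potassium channel: test compound competes with [³H]-dofetilide, and binding is reported as percent inhibition of [³H]-dofetilide binding. Run by an outside contract laboratory.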

SMILES: O=C(Cc1ccc(Cl)c(Cl)c1)N1CCN(c2nc3ccccc3o2)CC1 [Compound 29a, 1-(4-(benzo[d]oxazol-2-yl)piperazin-1-yl)-2-(3,4-dichlorophenyl)ethanone]
potency in the Cp HCT-8 assay, in words [1]: did not yield better potency

EC50 [1]: 20 to 30 µM
SMILES: O=C(Cc1ccc(Cl)c(Cl)c1)N1CCN(c2ccn3nccc3n2)CC1 [Compound 19, 2-(3,4-dichlorophenyl)-1-(4-(pyrazolo[1,5-a]pyrimidin-5-yl)piperazin-1-yl)ethanone]

SMILES: O=C(Cc1ccc(Cl)c(Cl)c1)N1CCNCC1 [Compound 4, 2-(3,4-dichlorophenyl)-1-(piperazin-1-yl)ethanone hydrochloride]
EC50 [1]: ≥ 20 µM

SMILES: O=C(Nc1ccc(Cl)cc1)N1CCN(c2ccc3nncn3n2)CC1 [Compound 1]
oral efficacy in vivo [2]: oral efficacy
oral efficacy in vivo [3]: oral efficacy
oral efficacy in vivo [4]: oral efficacy

LipE (pEC50 minus logP) [1]: 3.3
SMILES: O=C(Cc1ccc(Cl)c(Cl)c1)N1CCN(c2ccc3nncn3n2)CC1 [Compound 2a, 1-(4-([1,2,4]triazolo[4,3-b]pyridazin-6-yl)piperazin-1-yl)-2-(3,4-dichlorophenyl)ethanone]
efficacy in vivo [5]: efficacious in vivo

SMILES: O=C(Cc1ccc(Cl)c(Cl)c1)N1CCN(c2nc3ccccc3s2)CC1 [Compound 29b, 1-(4-(benzo[d]thiazol-2-yl)piperazin-1-yl)-2-(3,4-dichlorophenyl)ethanone]
potency in the Cp HCT-8 assay, in words [1]: did not yield better potency

SMILES: Nc1nc2nc(N3CCN(C(=O)Cc4ccc(Cl)c(Cl)c4)CC3)ccc2s1 [Compound 31b, 1-(4-(2-aminothiazolo[4,5-b]pyridin-5-yl)piperazin-1-yl)-2-(3,4-dichlorophenyl)ethanone]
potency in the Cp HCT-8 assay, in words [1]: low micromolar range; also recorded: modestly potent
fold more potent than methyl analog 31a ([1]; ratio of Cp EC50 values): 5 fold

SMILES: O=C(Nc1ccc(Cl)c(Cl)c1)N1CCN(c2nc3ccccc3[nH]2)CC1 [Compound 28, 4-(1H-benzo[d]imidazol-2-yl)-N-(3,4-dichlorophenyl)piperazine-1-carboxamide]
potency in the Cp HCT-8 assay, in words [1]: did not yield better potency

EC50 [1]: 20 to 30 µM
SMILES: O=C(Cc1ccc(Cl)c(Cl)c1)N1CCN(c2ccc3nonc3c2)CC1 [Compound 24, 1-(4-(benzo[c][1,2,5]oxadiazol-5-yl)piperazin-1-yl)-2-(3,4-dichlorophenyl)ethanone]

SMILES: O=C(Nc1ccc(Cl)c(Cl)c1)N1CCN(c2ccc3nccn3n2)CC1 [Compound 18b, N-(3,4-dichlorophenyl)-4-(imidazo[1,2-b]pyridazin-6-yl)piperazine-1-carboxamide]
potency in the Cp HCT-8 assay, in words [1]: drastically reduced the potency

LipE (pEC50 minus logP) [1]: 4.13
SMILES: O=C(Cc1ccc(Cl)c(Cl)c1)N1CCN(C2=Nn3cnnc3CC2)CC1 [Compound 17a, 2-(3,4-dichlorophenyl)-1-(4-(7,8-dihydro-[1,2,4]triazolo[4,3-b]pyridazin-6-yl)piperazin-1-yl)ethanone]
fold less potent than 2a (SLU-2633) ([1]; ratio of Cp EC50 values): 7 fold and ~ 7 fold
reduction of inhibition in hERG patch-clamp assay relative to 2a (SLU-2633) [6]: about two-fold

SMILES: O=C(Nc1ccc(Cl)c(Cl)c1)N1CCN(C2=Nn3cnnc3CC2)CC1 [Compound 17b, N-(3,4-dichlorophenyl)-4-(7,8-dihydro-[1,2,4]triazolo[4,3-b]pyridazin-6-yl)piperazine-1-carboxamide]
fold potency reduction compared to urea 2b ([1]; ratio of Cp EC50 values): ~ 20 fold

SMILES: O=C(Cc1ccc(Cl)c(Cl)c1)N1CCN(c2ccccc2)CC1 [Compound 6a, 2-(3,4-dichlorophenyl)-1-(4-phenylpiperazin-1-yl)ethanone]
effect in the hERG binding assay, in words [7]: does not exhibit significant effect

EC50 [1]: ≥ 20 µM
SMILES: CC(C)(C)OC(=O)N1CCN(C(=O)Cc2ccc(Cl)c(Cl)c2)CC1 [Compound 5, tert-Butyl 4-(2-(3,4-dichlorophenyl)acetyl)piperazine-1-carboxylate]

SMILES: O=C(Cc1ccc(Cl)c(Cl)c1)N1CCN(c2ccc3nccn3n2)CC1 [Compound 18a, 2-(3,4-dichlorophenyl)-1-(4-(imidazo[1,2-b]pyridazin-6-yl)piperazin-1-yl)ethanone]
potency in the Cp HCT-8 assay, in words [1]: drastically reduced the potency

EC50 [1]: 20 to 30 µM
SMILES: O=C(Nc1ccc(Cl)c(Cl)c1)N1CCN(c2cn3ccnc3cn2)CC1 [Compound 20, N-(3,4-dichlorophenyl)-4-(imidazo[1,2-a]pyrazin-6-yl)piperazine-1-carboxamide]

SMILES: O=C(Cc1ccc(Cl)c(Cl)c1)N1CCN(c2ncc([N+](=O)[O-])s2)CC1 [Compound 13, 2-(3,4-dichlorophenyl)-1-(4-(5-nitrothiazol-2-yl)piperazin-1-yl)ethanone]
potency in the Cp HCT-8 assay, in words [1]: weakly potent

Source: PMC10201403 (Bioorganic & medicinal chemistry, 2023)
